# Experimental data as given in ChEMBL document CHEMBL4828710, “Lead optimization to improve the antiviral potency of 2-aminobenzamide derivatives targeting HIV-1 Vif-A3G axis” (Eur J Med Chem, 2021).
# Active and inactive are the calls of the source. The rule behind the calls is not given here.
# Key:
# [1] = tested on: Human immunodeficiency virus 1; test: Antiviral activity against HIV13B infected in human H9 cells assessed as p24 level incubated for 7 days by ELISA; assay type: functional, organism-based; settings: Human immunodeficiency virus 1, 3B, H9, 168 h
# Outline: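 H9 cells were infected with HIV-1 IIIB at MOI 0.03 for 2 h, washed three times and resuspended in RPMI-1640. Infected cells (4 × 10⁴/well) were cultured with serially diluted compound at 37 °C in 5% CO₂ for 7 days. Supernatant p24 was measured by in-house ELISA, and EC50 was calculated.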
# [2] = tested on: H9; test: Cytotoxicity against human H9 cells assessed as cell viability incubated for 7 days by MTT colorimetric assay; assay type: functional; settings: H9, 168 h, time 7 day
# Outline: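 H9 cells (2 × 10⁵/well) were incubated with varying compound concentrations in RPMI-1640 with 10% FBS at 37 °C in 5% CO₂ for seven days. Viability was read by MTT colorimetric assay, and CC50 was calculated.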
# [3] = Therapeutic index, ratio of CC50 for cytotoxicity against human H9 cells to EC50 for antiviral activity against HIV13B; assay type: toxicity, cell-based; settings: read-out: TI
# Outline: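 TI = CC50/EC50. For EC50, H9 cells were infected with HIV-1 IIIB at MOI 0.03 for 2 h, washed three times, plated at 4 × 10⁴ cells/well with serial compound dilutions, and kept 7 days at 37 °C, 5% CO₂; supernatant p24 was read by in-house ELISA. For CC50, uninfected H9 cells at 2 × 10⁵/well in RPMI-1640 with 10% FBS were kept 7 days, then read by MTT.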
# [4] = target: Virion infectivity factor (Human immunodeficiency virus type 1 group M subtype B (isolate NY5)(HIV-1)) (UniProt P12504); test: Reversal of HIV1 Vif mediated A3G degradation in HIV1 infected human H9 cells for 48 hrs by western blotting analysis; assay type: cell-based; settings: Human immunodeficiency virus 1
# Sequence of Virion infectivity factor (Human immunodeficiency virus type 1 group M subtype B (isolate NY5)(HIV-1)) (P12504 whole entry): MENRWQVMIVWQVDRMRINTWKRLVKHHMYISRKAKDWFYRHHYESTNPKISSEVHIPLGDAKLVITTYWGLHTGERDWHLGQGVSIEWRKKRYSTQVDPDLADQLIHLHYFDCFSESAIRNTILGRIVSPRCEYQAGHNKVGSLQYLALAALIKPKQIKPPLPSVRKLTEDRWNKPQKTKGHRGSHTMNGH
# Outline: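 Cells expressing A3G-HA and Vif were treated with compound at 50, 10 and 2 (three concentrations) at 37 °C for 48 h. They were then washed in ice-cold PBS and lysed in RIPA. A3G-HA and Vif were detected by SDS-PAGE, PVDF transfer, primary antibodies overnight at 4 °C, and HRP secondary for 2 h at room temperature, with chemiluminescence on X-ray film.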
# [5] = tested on: Human immunodeficiency virus; test: Antiviral activity against FI resistant HIV PNL4-3-3gp41(364)V38A N42T infected in human TZM-bl cells assessed as inhibition of replication for 48 hrs by microplate reader method; assay type: functional, organism-based
# [6] = tested on: Human immunodeficiency virus 1; test: Antiviral activity against NRTI resistant HIV1-4755-5 infected in human TZM-bl cells assessed as inhibition of replication for 48 hrs by microplate reader method; assay type: functional, organism-based; settings: Human immunodeficiency virus 1, 4755-5, TZM-bl
# [7] = tested on: Human immunodeficiency virus 1; test: Antiviral activity against NNRTI resistant HIV1 A17 infected in human TZM-bl cells assessed as inhibition of replication for 48 hrs by microplate reader method; assay type: functional, organism-based; settings: Human immunodeficiency virus 1, A17, TZM-bl
# [8] = tested on: Human immunodeficiency virus 1; test: Antiviral activity against IN resistant HIV1 pYU2G14OS/Q148H infected in human TZM-bl cells assessed as inhibition of replication for 48 hrs by microplate reader method; assay type: functional, organism-based; settings: Human immunodeficiency virus 1, pYU2G14OS/Q148H
# [9] = tested on: Human immunodeficiency virus 1; test: Antiviral activity against PI resistant HIV-1 L70R/M461/L63P/V82T/184V infected in human TZM-bl cells assessed as inhibition of replication for 48 hrs by microplate reader method; assay type: functional, organism-based; settings: Human immunodeficiency virus 1, L70R/M461/L63P/V82T/184V
# [10] = tested on: H9; test: Reduction in HIV1 Vif expression in HIV1 infected human H9 cells assessed as for 48 hrs by western blotting analysis; assay type: functional, cell-based; settings: Human immunodeficiency virus 1, dose 2-50 µM
# Outline: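 Cells were exposed to the compound at […] at 37 °C for 48 h, then washed with ice-cold PBS and lysed in RIPA buffer. A3G-HA and Vif were resolved by SDS-PAGE and transferred to PVDF. Blots were probed overnight at 4 °C with primary antibodies, then 2 h at room temperature with HRP secondary antibodies. Bands were visualized by chemiluminescence on X-ray film.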
Compound,EC50 [1],CC50 [2],selectivity ratio [3],further results
COc1ccc(O)cc1NC(=O)c1c(N)cccc1Sc1ccc([N+](=O)[O-])cc1,0.47 µM,> 100 µM,> 213,–
Cc1cc(Br)ccc1NC(=O)c1c(N)cccc1S(=O)(=O)c1ccc([N+](=O)[O-])cc1,> 100 µM,–,–,–
COc1ccccc1NC(=O)c1c(N)ncnc1Sc1ccc([N+](=O)[O-])cc1,9.73 µM,32.9 µM,3.38,–
COc1ccc(C(=O)O)cc1NC(=O)c1c(N)cccc1S(=O)(=O)c1ccc([N+](=O)[O-])cc1,> 100 µM,–,–,–
COc1ccc(NC(=O)c2c(N)cccc2S(=O)(=O)c2ccc([N+](=O)[O-])cc2)cc1,> 100 µM,–,–,–
COc1ccc(NC(=O)c2c(N)cccc2S(=O)(=O)c2ccc([N+](=O)[O-])cc2)c(OC)c1,3.58 µM,> 100 µM,> 27.9,–
COc1ccc(OCCO)cc1NC(=O)c1c(N)cccc1Sc1ccc([N+](=O)[O-])cc1,> 100 µM,–,–,–
Nc1ccn([C@@H]2CS[C@H](CO)O2)c(=O)n1 [LAMIVUDINE],0.21 µM,> 200 µM,> 976,–
COc1ccccc1NC(=O)c1c(N)cccc1S(=O)(=O)c1ccc([N+](=O)[O-])cc1,0.34 µM,> 468 µM,> 1380,–
Nc1cccc(S(=O)(=O)c2ccc([N+](=O)[O-])cc2)c1C(=O)Nc1cccc(O)c1,> 100 µM,–,–,–
Nc1cccc(S(=O)(=O)c2ccc([N+](=O)[O-])cc2)c1C(=O)Nc1ccc(O)cc1,4.59 µM,32.5 µM,–,–
COc1ccc(F)cc1NC(=O)c1c(N)cccc1Sc1ccc([N+](=O)[O-])cc1,2.12 µM,> 100 µM,> 47.2,–
COc1ccc(OC)c(NC(=O)c2c(N)cccc2Sc2ccc([N+](=O)[O-])cc2)c1,4.05 µM,> 200 µM,> 49.4,–
COc1ccc(F)cc1NC(=O)c1c(N)ncnc1Sc1ccc([N+](=O)[O-])cc1,41.1 µM,26.6 µM,0.65,–
COc1ccc(F)cc1NC(=O)c1c(N)cccc1S(=O)(=O)c1ccc([N+](=O)[O-])cc1,1.93 µM,89.6 µM,46.4,–
COc1cc(NC(=O)c2c(N)cccc2S(=O)(=O)c2ccc([N+](=O)[O-])cc2)cc(OC)c1,> 100 µM,–,–,–
COc1ccc(O)cc1NC(=O)c1c(N)cccc1S(=O)(=O)c1ccc([N+](=O)[O-])cc1,0.07 µM,259 µM,3700,Activity [4]: Dose-Dependent Effect; EC50 [5]: 3.02 µM; EC50 [6]: 8.4 µM; EC50 [7]: 46.4 µM; EC50 [8]: 3.74 µM; EC50 [9]: 4.39 µM; Activity [10]: Active
COc1ccc(C(=O)O)cc1NC(=O)c1c(N)cccc1Sc1ccc([N+](=O)[O-])cc1,0.42 µM,> 100 µM,> 238,–
COc1ccc(NC(=O)c2c(N)cccc2S(=O)(=O)c2ccc([N+](=O)[O-])cc2)cc1OC,15.5 µM,> 100 µM,> 6.45,–
COc1ccc(Cl)cc1NC(=O)c1c(N)ncnc1Sc1ccc([N+](=O)[O-])cc1,20 µM,2.22 µM,0.11,–
Cc1cc(C)cc(NC(=O)c2c(N)cccc2S(=O)(=O)c2ccc([N+](=O)[O-])cc2)c1,26.4 µM,> 100 µM,> 3.79,–
COc1cc(O)ccc1NC(=O)c1c(N)cccc1S(=O)(=O)c1ccc([N+](=O)[O-])cc1,5.77 µM,54.7 µM,9.48,–
COc1ccc(O)cc1NC(=O)c1c(N)ncnc1Sc1ccc([N+](=O)[O-])cc1,40.6 µM,35.8 µM,0.88,–
COc1ccc(NC(=O)c2c(N)cccc2S(=O)(=O)c2ccc([N+](=O)[O-])cc2)cc1O,> 100 µM,–,–,–
COc1cccc(NC(=O)c2c(N)cccc2S(=O)(=O)c2ccc([N+](=O)[O-])cc2)c1,> 100 µM,–,–,–
COc1ccc(OCCN2CCOCC2)cc1NC(=O)c1c(N)cccc1Sc1ccc([N+](=O)[O-])cc1,> 100 µM,–,–,–
COc1ccc(OC)c(NC(=O)c2c(N)cccc2S(=O)(=O)c2ccc([N+](=O)[O-])cc2)c1,3.97 µM,> 200 µM,> 50.4,–
COc1ccc(OCCCO)cc1NC(=O)c1c(N)cccc1Sc1ccc([N+](=O)[O-])cc1,> 100 µM,–,–,–
Nc1cccc(S(=O)(=O)c2ccc([N+](=O)[O-])cc2)c1C(=O)Nc1ccc(Cl)cc1F,10.3 µM,> 100 µM,> 9.71,–
